The values that follow come from ChEMBL document CHEMBL1140875, “DNA photocleavage by porphyrin-polyamine conjugates” (Bioorg Med Chem, 2009).

Active and inactive are the calls of the source. No cut-off for these calls is given here.

Series [1] is described as follows: Photostability assessed as residual absorbance at 2.5 mW/cm2 irradiation for 45 mins. The note with it: read-out: Stability. The class given is physicochemical.
Series [2] concerns Escherichia coli. Kind of series: Induction of DNA photocleavage activity in Escherichia coli pBR322 plasmid assessed as nicked DNA form at 10 uM after 60 mins irradiation at 2.5 mW/cm2 by gel electrophoresis. In a few lines: (§1)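 Supercoiled pBR322 (0.25 µg in 10 µL) in 3 mM Tris–HCl, 0.3 mM EDTA, pH 8.0 at 25 °C, with 10 µM porphyrin. White light at 2.5 mW/cm2 from an 18 W lamp 4 cm away, for 15–120 min. Controls without porphyrin and/or without light. Products run on 0.7% non-denaturing agarose, SYBRsafe stain, transilluminator at 312 nm. Supercoiled, nicked and linear forms quantified as %.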

Series [3] can be described thus: Photostability assessed as residual absorbance at 2.5 mW/cm2 irradiation for 15 mins. In kind it is physicochemical. The note with it: read-out: Stability.
Series [4] concerns Escherichia coli. In words: Induction of DNA photocleavage activity in Escherichia coli pBR322 plasmid assessed as supercoiled DNA form at 10 uM after 60 mins irradiation at 2.5 mW/cm2 by gel electrophoresis. In short, it runs like this:
as §1

The nature of series [5]: Photostability assessed as residual absorbance at 2.5 mW/cm2 irradiation for 60 mins. The class given is physicochemical. The note with it: read-out: Stability.
Series [6] has as its system Escherichia coli. Kind of series: Induction of DNA photocleavage activity in Escherichia coli pBR322 plasmid assessed as supercoiled DNA form at 10 uM after 90 mins irradiation at 2.5 mW/cm2 by gel electrophoresis. In short, it runs like this: as §1
Series [7] deals with Escherichia coli. Kind of series: Induction of DNA photocleavage activity in Escherichia coli pBR322 plasmid assessed as nicked DNA form at 10 uM after 120 mins irradiation at 2.5 mW/cm2 by gel electrophoresis. In a few lines: as §1
Series [8] concerns Escherichia coli. In words: Induction of DNA photocleavage activity in Escherichia coli pBR322 plasmid assessed as supercoiled DNA form at 10 uM after 15 mins irradiation at 2.5 mW/cm2 by gel electrophoresis. In a few lines:
as §1

Series [9] concerns Escherichia coli. Kind of series: Induction of DNA photocleavage activity in Escherichia coli pBR322 plasmid assessed as nicked DNA form at 10 uM after 30 mins irradiation at 2.5 mW/cm2 by gel electrophoresis. In a few lines: as §1
Series [10] relates to Escherichia coli. Kind of series: Induction of DNA photocleavage activity in Escherichia coli pBR322 plasmid assessed as supercoiled DNA form at 10 uM after 30 mins irradiation at 2.5 mW/cm2 by gel electrophoresis. In a few lines:
as §1

Series [11] in a line: Lipophilicity, log P of the compound. In kind it is physicochemical. The note with it: octanol/water. In a few lines:
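1-Octanol/water partition at 25 °C with equal 3 mL phases and dye at 300 µM. Mixture vortexed and centrifuged. Aqueous and organic aliquots each diluted into MeOH, and dye concentration in each phase measured by absorption spectroscopy.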

Series [12] has as its system Escherichia coli. In words: Induction of DNA photocleavage activity in Escherichia coli pBR322 plasmid assessed as nicked DNA form at 10 uM after 15 mins irradiation at 2.5 mW/cm2 by gel electrophoresis. In a few lines: as §1
Series [13] can be described thus: Photostability assessed as residual absorbance at 2.5 mW/cm2 irradiation for 30 mins. In kind it is physicochemical. The note with it: read-out: Stability.
In series [14] the test system is Escherichia coli. In words: Induction of DNA photocleavage activity in Escherichia coli pBR322 plasmid assessed as supercoiled DNA form at 10 uM after 120 mins irradiation at 2.5 mW/cm2 by gel electrophoresis. In a few lines: as §1
In series [15] the test system is Escherichia coli. In words: Induction of DNA photocleavage activity in Escherichia coli pBR322 plasmid assessed as supercoiled DNA form at 10 uM by gel electrophoresis.
Series [16] concerns Escherichia coli. Kind of series: Induction of DNA photocleavage activity in Escherichia coli pBR322 plasmid assessed as nicked DNA form at 10 uM after 90 mins irradiation at 2.5 mW/cm2 by gel electrophoresis. In short, it runs like this: as §1
The test system of series [17] is Escherichia coli. Kind of series: Induction of DNA photocleavage activity in Escherichia coli pBR322 plasmid assessed as nicked DNA form at 10 uM by gel electrophoresis. In short, it runs like this: as §1
The nature of series [18]: Induction of singlet oxygen production at 1 uM after irradiation at 10 mW/cm2 in presence of 1,3-diphenylisobenzofuran. In kind it is physicochemical. In a few lines: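 Photosensitizer at 10^-6 M with DPBF at 6 × 10^-5 M in DMF/H2O (9/1). Illuminated at room temperature for 30 min with two 30 W white bulbs, 10 mW/cm2. DPBF absorbance decay read at 415 nm every 3 min.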

The subject of series [19] is Escherichia coli. Kind of series: Induction of DNA photocleavage activity in Escherichia coli pBR322 plasmid assessed as linear DNA form at 10 uM after 120 mins irradiation at 2.5 mW/cm2 by gel electrophoresis. In a few lines: as §1
The test system of series [20] is Escherichia coli. Kind of series: Induction of DNA photocleavage activity in Escherichia coli pBR322 plasmid assessed as supercoiled DNA form at 10 uM after 60 mins irradiation at 2.5 mW/cm2 by gel electrophoresis in presence of sodium azide. In short, it runs like this: (§2)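 pBR322 (0.25 µg) in 3 mM Tris–HCl, 0.3 mM EDTA, pH 8.0 with 10 µM porphyrin, irradiated 60 min in the presence of 100 mM sodium azide (singlet oxygen quencher) or 100 mM mannitol (hydroxyl radical scavenger). Controls without porphyrin, ± irradiation, with each additive. Read-out by agarose gel electrophoresis.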

Series [21] relates to Escherichia coli. Kind of series: Induction of DNA photocleavage activity in Escherichia coli pBR322 plasmid at 10 uM after irradiation for 2 hrs by gel electrophoresis.
Series [22] deals with Escherichia coli. In words: Induction of DNA photocleavage activity in Escherichia coli pBR322 plasmid assessed as linear DNA form at 10 uM after 90 mins irradiation at 2.5 mW/cm2 by gel electrophoresis. In a few lines:
as §1

For series [23], the system named is Escherichia coli. In words: Induction of DNA photocleavage activity in Escherichia coli pBR322 plasmid assessed as supercoiled DNA form at 10 uM after 60 mins irradiation at 2.5 mW/cm2 by gel electrophoresis in presence of mannitol. In short, it runs like this: as §2
Series [24] relates to Escherichia coli. Kind of series: Induction of DNA photocleavage activity in Escherichia coli pBR322 plasmid assessed as nicked DNA form at 10 uM after 60 mins irradiation at 2.5 mW/cm2 by gel electrophoresis in presence of sodium azide. In short, it runs like this:
as §2

Series [25] relates to DNA. In words: Binding affinity to calf thymus DNA at 4 uM in phosphate buffer of pH 7.4 by UV-vis spectroscopy. In kind it is nucleic-acid assay. The note with it: Bos taurus. In short, it runs like this: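 Porphyrin held at 4 × 10^-6 M in PBS pH 7.4 and read by UV–vis at the Soret maximum. Calf thymus DNA titrated in at base-pair concentrations from 1.2 × 10^-6 to 1.2 × 10^-5 M, base pair/porphyrin ratio 0.2 to 3. Change in the Soret band followed.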

The subject of series [26] is Escherichia coli. In words: Induction of DNA photocleavage activity in Escherichia coli pBR322 plasmid assessed as nicked DNA form at 10 uM after 60 mins irradiation at 2.5 mW/cm2 by gel electrophoresis in presence of mannitol. In short, it runs like this: as §2
Series [27] has as its system Escherichia coli. In words: Induction of DNA photocleavage activity in Escherichia coli pBR322 plasmid assessed as linear DNA form at 10 uM after 60 mins irradiation at 2.5 mW/cm2 by gel electrophoresis. In short, it runs like this: as §1

A word on the logP: it is a log measure of how a compound divides between an organic and an aqueous phase. Higher therefore signals a more lipophilic compound. In the case of `Cc1cc(C)c(-c2c3nc(c(-c4ccc(C(=O)NCCCCC(=O)N(CCCN)CCCCNCCCN)cc4)c4ccc([nH]4)c(-c4c(C)cc(C)cc4C)c4nc(c(-c5ccc(C(=O)NCCCCC(=O)N(CCCN)CCCCNCCCN)cc5)c5ccc2[nH]5)C=C4)C=C3)c(C)c1`, the remaining at 0.75 h in [1] amounted to 99%. For the same compound, the Activity in series [2] was 30%; in [4] it was 70%; in [6], 72%; in series [7], 29%; in [8] it was 70%; in series [9] it was 28%. In addition, the Activity is 72% in series [10]; 30% in [12]; 71% in [14]; 70% in series [15]; 28% in [16]; 30% in series [17]. In addition, in [18], the result was Active. Besides, in [3], the remaining at 0.25 h was found to be 100%. For the same compound, the remaining at 1 h in [5] was determined as 98%. In series [11], this compound yielded a logP of 0.07. Besides, in series [13], the remaining at 0.5 h was 99%.
Take `C=CC1=C(C)c2cc3[nH]c(cc4nc(cc5[nH]c(cc1n2)c(C)c5CCC(=O)NCCCCC(=O)N(CCCN)CCCCNCCCN)C(CCC(=O)NCCCCC(=O)N(CCCN)CCCCNCCCN)=C4C)c(C)c3C=C`: the remaining at 0.75 h in series [1] turned out to be 100%. In addition, the Activity was 93% in [2]; 7% in [4]; 1% in series [6]; 2% in series [19]; 51% in series [20]; 97% in series [7]. The Activity in [8] is 45%; in series [9], 74%; in series [10], 26%; in series [22] it was 2%; in series [23], 32%; in series [12] it was 55%. In addition, the Activity in [24] was 49%; in [14], 1%; in [15], 81%; in series [16], 97%; in [17], 34%; in series [26] it was 68%. In addition, the outcome in [18] was Active. Also, in series [3], the remaining at 0.25 h stood at 100%. In [5], the remaining at 1 h amounted to 97%. The outcome in [21] and in series [25] was Active. In series [11], this compound registered a lipophilicity (logP) of -0.51. In series [13], the remaining at 0.5 h was determined as 100%.
Take `NCCCCN(CCCN)C(=O)CCCCNC(=O)c1ccc(-c2c3nc(c(-c4ccc(C(=O)NCCCCC(=O)N(CCCN)CCCCN)cc4)c4ccc([nH]4)c(-c4ccc(C(=O)NCCCCC(=O)N(CCCN)CCCCN)cc4)c4nc(c(-c5ccc(C(=O)NCCCCC(=O)N(CCCN)CCCCN)cc5)c5ccc2[nH]5)C=C4)C=C3)cc1`: in [1], the remaining at 0.75 h stood at 98%. The Activity in series [2] came out at 39%; in [4], 59%; in series [6], 43%; in series [19], 10%; in series [7], 51%; in series [8], 72%. Besides, the Activity in series [9] came out at 36%; in [10], 64%; in [22], 7%; in series [12] it was 28%; in [14], 39%; in [15] it was 84%. For the same compound, the Activity was 2% in series [27], 50% in [16], 16% in series [17] and “Active” in series [18]. Also, the remaining at 0.25 h in [3] came out at 100%. The remaining at 1 h in series [5] turned out to be 97%. The logP in series [11] is -2.02. In series [13], the remaining at 0.5 h was determined as 99%. Besides, in series [25], the result was Active.
For the compound `Cc1cc(C)c(-c2c3nc(c(-c4ccc(C(=O)NCCCCC(=O)N(CCCN)CCCCN)cc4)c4ccc([nH]4)c(-c4c(C)cc(C)cc4C)c4nc(c(-c5ccc(C(=O)NCCCCC(=O)N(CCCN)CCCCN)cc5)c5ccc2[nH]5)C=C4)C=C3)c(C)c1`, the remaining at 0.75 h in [1] stood at 100%. The Activity in series [2] was found to be 28%; in series [4], 72%; in series [6], 71%; in series [7], 22%; in series [8], 73%; in series [9], 25%. For the same compound, the Activity in [10] came to 75%; in series [12], 27%; in series [14], 78%; in [15], 73%; in series [16], 29%; in series [17], 27%. In series [18], the result was Active. Also, the remaining at 0.25 h in series [3] worked out at 100%. In addition, the remaining at 1 h in series [5] amounted to 99%. This compound also gave a logP in [11] of 0.11. Also, in [13], the remaining at 0.5 h amounted to 100%.
On to `NCCCNCCCCN(CCCN)C(=O)CCCCNC(=O)c1ccc(-c2c3nc(c(-c4ccc(C(=O)NCCCCC(=O)N(CCCN)CCCCNCCCN)cc4)c4ccc([nH]4)c(-c4ccc(C(=O)NCCCCC(=O)N(CCCN)CCCCNCCCN)cc4)c4nc(c(-c5ccc(C(=O)NCCCCC(=O)N(CCCN)CCCCNCCCN)cc5)c5ccc2[nH]5)C=C4)C=C3)cc1`, for which the remaining at 0.75 h in series [1] amounted to 99%. Further, the Activity in series [2] is 51%; in [4] it was 40%; in series [6], 38%; in series [19], 15%; in [7], 75%; in series [8], 66%. In addition, the Activity in [9] worked out at 43%; in series [10], 57%; in series [22], 9%; in [12], 34%; in series [14] it was 11%; in series [15], 85%. In addition, the Activity in series [27] was 8%; in [16], 53%; in [17] it was 15%; in series [18], “Active”. Besides, in [3], the remaining at 0.25 h was found to be 100%. In addition, the remaining at 1 h in [5] came out at 97%. The same compound showed a logP in [11] of -2.83. In addition, the remaining at 0.5 h in [13] is 100%. In addition, the outcome in series [25] was Active.
